≈ marks a conversion by molar mass, not a printed value.
Assays:
[1] = test system: Acinetobacter baumannii; experiment: Antibacterial activity against Acinetobacter baumannii ATCC 19606 by Etest method in presence of NAB739; type: functional
[2] = test system: Escherichia coli; experiment: Antibacterial activity against Escherichia coli ATCC […] by Etest method in presence of 1 ug/ml NAB7061; type: functional
[3] = test system: Escherichia coli; experiment: Antibacterial activity against 5 x 10^5 CFU/ml Escherichia coli ATCC […] by Etest method by Etest in presence of 2 ug/ml NAB7061; type: functional
[4] = test system: Escherichia coli; experiment: Antibacterial activity against 5 x 10^5 CFU/ml Escherichia coli ATCC 25992 in presence of 16 ug/ml NAB7061 by Checkerboard method; type: functional
[5] = test system: Klebsiella pneumoniae; experiment: Antibacterial activity against Klebsiella pneumoniae ATCC 13883 by Etest method in presence of 4 ug/ml NAB7061; type: functional
In short: (§1)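 MICs of the antibiotic taken from E-strips on Mueller-Hinton agar, run both with and without peptide. […] Inoculum was prepared per the strip manufacturer, matching CLSI M2-A9.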

[6] = test system: Klebsiella pneumoniae; experiment: Antibacterial activity against Klebsiella pneumoniae ATCC 13883 by Etest method in presence of NAB7061; type: functional; in short: as §1
[7] = test system: Escherichia coli; experiment: Antibacterial activity against Escherichia coli IH3080 by Etest method in presence of 4 ug/ml NAB7064; type: functional
[8] = test system: Escherichia coli; experiment: Antibacterial activity against 5 x 10^5 CFU/ml Escherichia coli ATCC […] by Etest method by Etest in presence of 8 ug/ml NAB7061; type: functional
[9] = test system: Enterobacter cloacae; experiment: Antibacterial activity against Enterobacter cloacae by Etest method in presence of 4 ug/ml NAB7068; type: functional
[10] = test system: Escherichia coli; experiment: microbe, parasite or virus in culture; conditions: ATCC 25992
[11] = test system: Acinetobacter baumannii; experiment: Antibacterial activity against Acinetobacter baumannii F264 by Etest method; type: functional
In short: (§2)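 E-strip MIC on Mueller-Hinton agar without added peptide; inoculum per manufacturer, matching CLSI M2-A9.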

[12] = test system: Klebsiella oxytoca; experiment: Antibacterial activity against Klebsiella oxytoca ATCC 13182 by Etest method in presence of 4 ug/ml NAB7065; type: functional
[13] = test system: Acinetobacter baumannii; experiment: Antibacterial activity against Acinetobacter baumannii ATCC 19606 by Etest method in presence of 4 ug/ml NAB7070; type: functional
[14] = test system: Acinetobacter baumannii; experiment: Antibacterial activity against Acinetobacter baumannii ATCC 19606 by Etest method in presence of 0.5 ug/ml NAB739; type: functional
[15] = test system: Escherichia coli; experiment: microbe, parasite or virus in culture; conditions: ATCC 25992; remark: listed apart in the source
[16] = test system: Escherichia coli; experiment: Antibacterial activity against 5 x 10^5 CFU/ml Escherichia coli ATCC 25992 in presence of 2 ug/ml NAB7061 by Checkerboard method; type: functional
[17] = test system: Escherichia coli; experiment: Antibacterial activity against Escherichia coli ATCC 25992 by Etest method; type: functional; in short: as §2

## CO[C@H]1/C=C/O[C@@]2(C)Oc3c(C)c(O)c4c(O)c(c(/C=N/N5CCN(C)CC5)c(O)c4c3C2=O)NC(=O)/C(C)=C\C=C\[C@H](C)[C@H](O)[C@@H](C)[C@@H](O)[C@@H](C)[C@H](OC(C)=O)[C@@H]1C [RIFAMPIN]
[1]
  fractional inhibitory concentration index (FICI): 0.126
[2]
  MIC: 0.19 µg/mL
[3]
  MIC: 0.064 µg/mL
[4]
  MIC: 0.031 µg/mL
[5]
  MIC: 0.064 µg/mL
[6]
  MIC: ≤ 0.073 µg/mL
[7]
  MIC: 0.023 µg/mL
[8]
  MIC: 0.006 µg/mL
[9]
  MIC: 0.016 µg/mL
[10]
  MIC: 8 µg/mL (≈ 9.72 µM)
[11]
  MIC: 12 µg/mL (≈ 14.6 µM)
[12]
  MIC: 0.032 µg/mL
[13]
  MIC: 0.094 µg/mL
[14]
  MIC: 0.047 µg/mL
[15]
  MIC: 8 µg/mL (≈ 9.72 µM)
[16]
  MIC: 0.5 µg/mL
[17]
  MIC: 8 µg/mL (≈ 9.72 µM)

Reference: ChEMBL document CHEMBL1671867, “Novel polymyxin derivatives carrying only three positive charges are effective antibacterial agents” (Antimicrob Agents Chemother, 2008)
